Here are results for 6 compounds from article PMC12541583 (Acta Pharmaceutica Sinica. B, 2025).

Where only a bound is given, the exact number is not on record here.

A word on the Papp A→B: it is the apparent permeability from the apical to the basolateral side of a cell layer. Low readings indicate slow passage, high ones fast passage. As a reminder, the IC50 is the midpoint of a concentration-inhibition curve.

One data set deals with MDR1 (P-gp) (Homo sapiens, UniProt P08183). Kind of data set: In vitro Pg-P efflux assay. The data set is classed as in vitro ADME. As to conditions: not told.
Sequence of MDR1 (P-gp) (P08183 whole entry, species assumed): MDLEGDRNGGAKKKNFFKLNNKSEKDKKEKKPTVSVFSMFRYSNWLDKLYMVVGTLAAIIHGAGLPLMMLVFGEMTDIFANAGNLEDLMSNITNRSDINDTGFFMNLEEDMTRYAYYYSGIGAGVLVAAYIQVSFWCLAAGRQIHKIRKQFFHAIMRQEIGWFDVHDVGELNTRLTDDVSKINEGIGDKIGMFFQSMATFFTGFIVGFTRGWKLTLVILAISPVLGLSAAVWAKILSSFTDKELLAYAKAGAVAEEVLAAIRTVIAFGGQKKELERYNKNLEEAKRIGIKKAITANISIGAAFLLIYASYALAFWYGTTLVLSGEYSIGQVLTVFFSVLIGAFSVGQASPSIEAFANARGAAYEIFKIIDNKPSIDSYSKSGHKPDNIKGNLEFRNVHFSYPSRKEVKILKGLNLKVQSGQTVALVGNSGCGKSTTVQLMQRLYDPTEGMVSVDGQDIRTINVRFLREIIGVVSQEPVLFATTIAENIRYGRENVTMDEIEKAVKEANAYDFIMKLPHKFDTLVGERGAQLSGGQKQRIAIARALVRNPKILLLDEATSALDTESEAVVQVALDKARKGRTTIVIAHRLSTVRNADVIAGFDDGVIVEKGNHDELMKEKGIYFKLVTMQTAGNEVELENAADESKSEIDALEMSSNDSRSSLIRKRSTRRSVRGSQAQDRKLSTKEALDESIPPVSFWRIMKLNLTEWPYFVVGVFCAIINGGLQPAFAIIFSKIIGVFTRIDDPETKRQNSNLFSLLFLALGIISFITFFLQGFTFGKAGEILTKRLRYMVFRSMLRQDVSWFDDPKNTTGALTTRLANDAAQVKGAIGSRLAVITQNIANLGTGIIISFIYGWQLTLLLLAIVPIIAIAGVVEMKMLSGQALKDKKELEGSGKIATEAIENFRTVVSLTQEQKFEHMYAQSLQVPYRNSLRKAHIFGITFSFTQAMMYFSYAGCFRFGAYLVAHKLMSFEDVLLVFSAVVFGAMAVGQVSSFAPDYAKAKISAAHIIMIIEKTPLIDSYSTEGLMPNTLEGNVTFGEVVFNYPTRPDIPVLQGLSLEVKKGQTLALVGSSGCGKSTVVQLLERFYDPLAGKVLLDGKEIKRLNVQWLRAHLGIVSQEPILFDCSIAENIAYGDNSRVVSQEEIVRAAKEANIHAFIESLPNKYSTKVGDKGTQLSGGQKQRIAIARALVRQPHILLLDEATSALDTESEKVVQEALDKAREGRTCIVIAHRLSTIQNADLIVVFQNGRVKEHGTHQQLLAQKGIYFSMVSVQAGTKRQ
The next data set addresses T1, CYP1A2 (Homo sapiens, UniProt P05177).
T1 sequence (P05177 1-516): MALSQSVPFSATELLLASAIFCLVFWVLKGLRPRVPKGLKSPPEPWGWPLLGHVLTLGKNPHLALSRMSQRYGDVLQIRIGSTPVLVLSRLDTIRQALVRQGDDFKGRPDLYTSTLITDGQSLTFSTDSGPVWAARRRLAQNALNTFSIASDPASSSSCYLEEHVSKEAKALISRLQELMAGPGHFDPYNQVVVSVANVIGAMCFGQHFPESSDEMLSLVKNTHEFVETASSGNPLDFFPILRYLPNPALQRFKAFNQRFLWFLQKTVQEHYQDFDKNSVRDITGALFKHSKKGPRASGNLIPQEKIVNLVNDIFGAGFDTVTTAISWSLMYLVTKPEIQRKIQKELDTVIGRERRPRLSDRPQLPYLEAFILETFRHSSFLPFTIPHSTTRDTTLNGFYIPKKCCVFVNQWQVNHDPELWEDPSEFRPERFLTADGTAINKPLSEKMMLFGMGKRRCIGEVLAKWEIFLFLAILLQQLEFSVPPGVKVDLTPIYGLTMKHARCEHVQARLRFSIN
Kind of data set: CYP interactions, CYP1A2. It counts as in vitro ADME.

The next data set deals with CYP2D6 (Homo sapiens, UniProt P10635). Kind of data set: CYP interactions, CYP2D6. The data set is classed as in vitro ADME.
Sequence of CYP2D6 (P10635 whole entry, species assumed): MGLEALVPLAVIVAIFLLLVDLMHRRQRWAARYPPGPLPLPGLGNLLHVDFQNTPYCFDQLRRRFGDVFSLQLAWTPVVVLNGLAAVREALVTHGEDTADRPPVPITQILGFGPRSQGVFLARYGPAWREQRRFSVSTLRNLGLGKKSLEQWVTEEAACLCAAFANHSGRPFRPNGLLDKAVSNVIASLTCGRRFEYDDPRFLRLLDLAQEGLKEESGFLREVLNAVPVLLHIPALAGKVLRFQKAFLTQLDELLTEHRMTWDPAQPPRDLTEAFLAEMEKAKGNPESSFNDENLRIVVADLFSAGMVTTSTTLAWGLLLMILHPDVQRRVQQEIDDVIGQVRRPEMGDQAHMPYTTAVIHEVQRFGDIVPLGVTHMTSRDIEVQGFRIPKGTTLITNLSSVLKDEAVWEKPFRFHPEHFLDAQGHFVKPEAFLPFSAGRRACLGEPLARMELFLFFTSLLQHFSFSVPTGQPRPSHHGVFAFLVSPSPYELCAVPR
A further data set addresses CYP2C19 (Homo sapiens, UniProt P33261). Kind of data set: CYP interactions, CYP2C19. The data set is classed as in vitro ADME.
The next data set addresses CYP3A4 (Homo sapiens, UniProt P08684). The experiment in a line: CYP interactions, CYP3A4. The data set is classed as in vitro ADME.
The next data set has as its target CYP2C9 (Homo sapiens, UniProt P11712). Kind of data set: CYP interactions, CYP2C9. The data set is classed as in vitro ADME.
A further data set has as its target T2, CYP19A (Homo sapiens, UniProt P11511).
T2 sequence (P11511 1-503): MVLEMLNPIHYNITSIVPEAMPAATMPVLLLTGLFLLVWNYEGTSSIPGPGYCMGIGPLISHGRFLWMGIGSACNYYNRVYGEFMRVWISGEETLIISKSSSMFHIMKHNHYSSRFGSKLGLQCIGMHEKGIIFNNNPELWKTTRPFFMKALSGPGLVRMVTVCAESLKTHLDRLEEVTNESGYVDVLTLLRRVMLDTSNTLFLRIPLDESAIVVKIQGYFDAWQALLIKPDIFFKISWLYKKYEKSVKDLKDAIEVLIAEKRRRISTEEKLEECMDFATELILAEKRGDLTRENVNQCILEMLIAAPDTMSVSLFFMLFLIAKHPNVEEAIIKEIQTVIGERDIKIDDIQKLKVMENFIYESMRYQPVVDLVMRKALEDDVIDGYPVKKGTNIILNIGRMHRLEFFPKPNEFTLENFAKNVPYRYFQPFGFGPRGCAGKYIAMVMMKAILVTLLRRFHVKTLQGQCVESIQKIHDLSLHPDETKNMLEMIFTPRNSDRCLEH
The experiment in a line: CYP interactions, CYP19A. The data set is classed as in vitro ADME.

In data set [1] the target is human ether-a-go-go-related gene (hERG) channel (Homo sapiens, UniProt Q12809). Kind of data set: In vitro hERG channel safety. A general note: The hERG channel carries a current that helps repolarise heart muscle cells.
For another data set, the system named is HepG2 cells. Kind of data set: CellTiter-Glo luminescent cell viability assay in HepG2 cells. As to conditions: Homo sapiens, HepG2, read-out: HepG2 IC50. The data set is classed as cell-based.
Data set [2] concerns PARP1. Kind of data set: In vitro autoradiography of [18F]AZD9574 on NHP cerebellum brain sections. The data set is classed as binding. The following applies: blocker 10 μmol/L. The method, boiled down: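 Rat and NHP brain sections were pre-incubated 10 min at ambient temperature in 50 mmol/L Tris–HCl with 0.1% BSA. They were then incubated 1 h with radioligand (~4 μCi/mL, ~4 nmol/L), with blockers at 10 μmol/L added beforehand. Sections were rinsed twice for 2 min in ice-cold buffer with ethanol, dipped in cold water, air-dried and exposed to imaging plates overnight. ROI radioactivity was taken as % of control; mean ± SD, n = 3.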

Data set [3] addresses PARP1 (Macaca mulatta, UniProt H9FQ77). Kind of data set: NHP PET imaging of [18F]AZD9574, baseline and blocking. It counts as in vivo, rhesus monkeys. In a few lines:
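An iv bolus of tracer (4.05 ± 0.54 mCi) was followed by 90 min dynamic 3D PET acquisition in 36 frames. ROIs were drawn on co-registered T1-weighted MRI. Regional SUV time–activity curves were generated; baseline scans n = 2 animals.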

In data set [4] the target is PARP1 (Rattus norvegicus, UniProt P27008). Kind of data set: In vitro autoradiography of [18F]AZD9574 on rat brain sections. The data set is classed as binding. As to conditions: blocker 10 μmol/L.
Sequence of PARP1 (Rattus norvegicus, UniProt P27008) (P27008 whole entry): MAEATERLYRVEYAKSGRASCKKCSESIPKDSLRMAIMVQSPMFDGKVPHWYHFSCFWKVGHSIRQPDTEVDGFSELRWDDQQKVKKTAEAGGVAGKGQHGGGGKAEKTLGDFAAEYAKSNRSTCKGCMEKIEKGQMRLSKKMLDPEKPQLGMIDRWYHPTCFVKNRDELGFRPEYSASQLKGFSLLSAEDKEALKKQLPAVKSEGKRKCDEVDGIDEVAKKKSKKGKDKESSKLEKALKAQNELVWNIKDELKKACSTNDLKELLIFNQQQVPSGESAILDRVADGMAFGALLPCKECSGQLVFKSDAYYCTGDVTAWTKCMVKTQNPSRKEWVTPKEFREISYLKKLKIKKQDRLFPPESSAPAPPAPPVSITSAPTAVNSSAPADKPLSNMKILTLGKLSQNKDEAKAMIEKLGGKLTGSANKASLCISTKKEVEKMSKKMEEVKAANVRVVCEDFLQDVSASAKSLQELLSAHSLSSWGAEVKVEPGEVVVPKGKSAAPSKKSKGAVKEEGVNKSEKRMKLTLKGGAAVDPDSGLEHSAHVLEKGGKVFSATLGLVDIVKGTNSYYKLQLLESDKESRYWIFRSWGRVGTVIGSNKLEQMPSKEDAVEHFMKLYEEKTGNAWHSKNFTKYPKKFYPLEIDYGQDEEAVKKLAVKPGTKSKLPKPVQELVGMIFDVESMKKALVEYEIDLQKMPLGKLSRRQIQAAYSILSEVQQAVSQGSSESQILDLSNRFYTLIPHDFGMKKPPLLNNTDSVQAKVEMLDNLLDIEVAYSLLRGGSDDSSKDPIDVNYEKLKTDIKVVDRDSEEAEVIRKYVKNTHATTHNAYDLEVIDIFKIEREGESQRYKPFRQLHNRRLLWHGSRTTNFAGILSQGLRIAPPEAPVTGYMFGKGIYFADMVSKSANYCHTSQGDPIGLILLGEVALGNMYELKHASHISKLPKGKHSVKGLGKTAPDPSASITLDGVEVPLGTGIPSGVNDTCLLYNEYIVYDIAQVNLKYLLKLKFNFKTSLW
Another data set concerns PC3 cell lines. The experiment in a line: In vitro cellular uptake and blocking of [18F]AZD9574 in PC3 cells. It counts as cell-based. The following applies: blocker 1 μmol/L. The method, boiled down:
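PC3 cells were grown in F-12K with 10% FBS and 1% penicillin–streptomycin at 37 °C, 5% CO2, and seeded at 1×10^5 cells/well 24 h before use. After two PBS rinses, 1 μCi/well tracer plus blocking agent was added in serum-free medium for 60 min at 37 °C. Cells were rinsed twice with cold PBS, lysed in 0.1 mol/L NaOH and counted in a gamma counter.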

Sequence of PARP1 (Macaca mulatta, UniProt H9FQ77) (H9FQ77 1-1014): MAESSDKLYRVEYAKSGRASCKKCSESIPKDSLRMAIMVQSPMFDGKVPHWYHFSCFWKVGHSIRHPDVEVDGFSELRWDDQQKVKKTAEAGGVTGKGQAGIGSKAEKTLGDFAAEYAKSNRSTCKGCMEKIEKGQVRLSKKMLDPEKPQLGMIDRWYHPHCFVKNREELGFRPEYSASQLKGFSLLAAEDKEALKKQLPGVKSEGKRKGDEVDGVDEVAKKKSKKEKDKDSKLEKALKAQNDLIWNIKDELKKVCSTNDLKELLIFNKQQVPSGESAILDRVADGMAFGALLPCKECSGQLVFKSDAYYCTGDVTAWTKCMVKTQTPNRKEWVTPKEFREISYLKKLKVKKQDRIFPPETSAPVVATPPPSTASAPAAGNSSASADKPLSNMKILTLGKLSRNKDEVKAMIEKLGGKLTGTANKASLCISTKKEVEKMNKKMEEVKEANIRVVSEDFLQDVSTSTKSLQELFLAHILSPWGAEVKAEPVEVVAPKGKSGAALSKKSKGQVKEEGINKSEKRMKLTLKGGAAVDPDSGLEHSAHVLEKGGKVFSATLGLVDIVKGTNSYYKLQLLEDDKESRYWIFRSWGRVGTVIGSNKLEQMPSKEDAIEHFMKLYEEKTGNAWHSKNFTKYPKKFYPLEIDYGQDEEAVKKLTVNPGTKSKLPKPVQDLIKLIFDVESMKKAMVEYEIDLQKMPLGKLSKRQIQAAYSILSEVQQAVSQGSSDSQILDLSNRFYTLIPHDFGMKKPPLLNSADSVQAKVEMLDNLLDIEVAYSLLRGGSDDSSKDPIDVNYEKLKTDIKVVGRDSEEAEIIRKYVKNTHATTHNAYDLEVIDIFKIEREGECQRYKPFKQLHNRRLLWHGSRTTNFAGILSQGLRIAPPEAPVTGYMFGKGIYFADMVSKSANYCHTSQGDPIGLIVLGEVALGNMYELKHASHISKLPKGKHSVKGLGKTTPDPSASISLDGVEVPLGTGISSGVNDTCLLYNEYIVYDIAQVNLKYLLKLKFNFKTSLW
Sequence of CYP3A4 (P08684 whole entry, species assumed): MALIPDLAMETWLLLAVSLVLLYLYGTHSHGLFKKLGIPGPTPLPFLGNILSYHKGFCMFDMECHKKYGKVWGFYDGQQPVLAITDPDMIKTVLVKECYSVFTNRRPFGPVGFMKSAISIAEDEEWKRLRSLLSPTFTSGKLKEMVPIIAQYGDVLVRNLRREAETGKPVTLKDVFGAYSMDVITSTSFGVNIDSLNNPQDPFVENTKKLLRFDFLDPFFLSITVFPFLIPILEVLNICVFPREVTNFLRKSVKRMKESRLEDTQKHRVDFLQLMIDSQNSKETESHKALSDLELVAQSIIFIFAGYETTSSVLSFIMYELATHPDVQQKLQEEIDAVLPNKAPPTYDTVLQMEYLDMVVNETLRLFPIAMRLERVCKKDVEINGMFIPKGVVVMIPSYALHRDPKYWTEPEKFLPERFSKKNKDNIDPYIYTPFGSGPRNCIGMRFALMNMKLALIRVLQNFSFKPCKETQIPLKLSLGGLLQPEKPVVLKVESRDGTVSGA
Sequence of CYP2C19 (P33261 whole entry, species assumed): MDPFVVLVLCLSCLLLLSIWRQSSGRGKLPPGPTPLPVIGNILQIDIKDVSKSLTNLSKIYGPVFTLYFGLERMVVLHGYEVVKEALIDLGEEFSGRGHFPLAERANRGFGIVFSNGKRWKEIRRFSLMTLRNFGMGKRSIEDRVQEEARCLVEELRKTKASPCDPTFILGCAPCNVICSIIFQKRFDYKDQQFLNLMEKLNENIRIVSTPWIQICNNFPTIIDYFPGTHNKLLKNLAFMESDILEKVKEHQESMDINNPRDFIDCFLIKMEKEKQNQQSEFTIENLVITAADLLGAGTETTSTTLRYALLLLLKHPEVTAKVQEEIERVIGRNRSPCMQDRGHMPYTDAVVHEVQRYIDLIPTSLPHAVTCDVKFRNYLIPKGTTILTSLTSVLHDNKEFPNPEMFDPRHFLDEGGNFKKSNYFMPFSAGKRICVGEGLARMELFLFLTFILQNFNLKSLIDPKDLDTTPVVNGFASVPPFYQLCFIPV

At MDR1 (P-gp), `CNC(=O)c1ccc(N2CCN(Cc3ccc4nc(C)c(=O)[nH]c4c3F)CC2)c(F)n1` [compound 5, 6-fluoro-5-(4-((5-fluoro-2-methyl-3-oxo-3,4-dihydroquinoxalin-6-yl)methyl)piperazin-1-yl)-N-methylpicolinamide] gave an apparent permeability from apical to basolateral (Papp A→B) of 42.5 ×10⁻⁶ cm/s. For the same compound, the IC50 against CYP1A2, against CYP2D6, against CYP2C19, at CYP3A4, against CYP2C9 and against CYP19A was greater than 5 µM in each case. The half-inhibitory concentration (IC50) (in [1]; with HepG2 cells) was greater than 100 µM throughout. For the same compound, the “effect on [18F]AZD9574 uptake in the cerebellum” value in the data set with PARP1 [2] is recorded as “substantial uptake reduction”. Also, the “reduction of [18F]AZD9574 radioactivity accumulation in the cerebellum (area under curve 60-90 min)” value on PARP1 [3] (pretreatment 0.05 mg/kg) is 37.7%; on PARP1 [3] (pretreatment 0.5 mg/kg), 63.4%.

Turning to `CNCc1ccc(-c2[nH]c3cc(F)cc4c3c2CCNC4=O)cc1` [rucaparib], the “reduction of [18F]AZD9574 radioactivity accumulation in all brain regions” value (shortened to “reduction … in all brain regions”) at PARP1 [4] is recorded as “greater than 85%”.

As for `O=C(c1cc(Cc2n[nH]c(=O)c3ccccc23)ccc1F)N1CCN(C(=O)C2CC2)CC1` [olaparib, reference compound], the “effect on [18F]AZD9574 uptake” value with PC3 cell lines is on record as “significantly attenuated”. For the same compound, the “effect on [18F]AZD9574 uptake in the cerebellum” value in the data set with PARP1 [2] is “substantial uptake reduction”.

In the case of `C[C@]1(c2nc3c(C(N)=O)cccc3[nH]2)CCCN1` [veliparib], at PARP1 [4], the “reduction … in all brain regions” value is “greater than 85%”.

In the case of `C[C@]12CCCN1CC1=NNC(=O)c3cc(F)cc4[nH]c2c1c34` [pamiparib], the “reduction … in all brain regions” value at PARP1 [4] is listed as “greater than 85%”.

Turning to `COC1CCN(C(=O)c2cc(Cc3n[nH]c(=O)c4ccccc34)ccc2F)CC1` [AZD2461], on PARP1 [4], the “reduction … in all brain regions” value is listed as “greater than 85%”.
